Test results published in ChEMBL document CHEMBL4354804, “Discovery of a New Isoxazole-3-hydroxamate-Based Histone Deacetylase 6 Inhibitor SS-208 with Antitumor Activity in Syngeneic Melanoma Mouse Models” (J Med Chem, 2019).
The source made the active and inactive calls. No cut-off for these calls is given here.

What was measured:
[1] = target: T1, Protein deacetylase HDAC6 (Mus musculus) (UniProt Q9Z2V5); test: Inhibition of HDAC6 in mouse SM1 cells assessed as increase in acetylated alpha-tubulin level at 5 to 10 uM after 24 hrs by Western blot analysis; type: cell-based
T1 sequence (whole entry): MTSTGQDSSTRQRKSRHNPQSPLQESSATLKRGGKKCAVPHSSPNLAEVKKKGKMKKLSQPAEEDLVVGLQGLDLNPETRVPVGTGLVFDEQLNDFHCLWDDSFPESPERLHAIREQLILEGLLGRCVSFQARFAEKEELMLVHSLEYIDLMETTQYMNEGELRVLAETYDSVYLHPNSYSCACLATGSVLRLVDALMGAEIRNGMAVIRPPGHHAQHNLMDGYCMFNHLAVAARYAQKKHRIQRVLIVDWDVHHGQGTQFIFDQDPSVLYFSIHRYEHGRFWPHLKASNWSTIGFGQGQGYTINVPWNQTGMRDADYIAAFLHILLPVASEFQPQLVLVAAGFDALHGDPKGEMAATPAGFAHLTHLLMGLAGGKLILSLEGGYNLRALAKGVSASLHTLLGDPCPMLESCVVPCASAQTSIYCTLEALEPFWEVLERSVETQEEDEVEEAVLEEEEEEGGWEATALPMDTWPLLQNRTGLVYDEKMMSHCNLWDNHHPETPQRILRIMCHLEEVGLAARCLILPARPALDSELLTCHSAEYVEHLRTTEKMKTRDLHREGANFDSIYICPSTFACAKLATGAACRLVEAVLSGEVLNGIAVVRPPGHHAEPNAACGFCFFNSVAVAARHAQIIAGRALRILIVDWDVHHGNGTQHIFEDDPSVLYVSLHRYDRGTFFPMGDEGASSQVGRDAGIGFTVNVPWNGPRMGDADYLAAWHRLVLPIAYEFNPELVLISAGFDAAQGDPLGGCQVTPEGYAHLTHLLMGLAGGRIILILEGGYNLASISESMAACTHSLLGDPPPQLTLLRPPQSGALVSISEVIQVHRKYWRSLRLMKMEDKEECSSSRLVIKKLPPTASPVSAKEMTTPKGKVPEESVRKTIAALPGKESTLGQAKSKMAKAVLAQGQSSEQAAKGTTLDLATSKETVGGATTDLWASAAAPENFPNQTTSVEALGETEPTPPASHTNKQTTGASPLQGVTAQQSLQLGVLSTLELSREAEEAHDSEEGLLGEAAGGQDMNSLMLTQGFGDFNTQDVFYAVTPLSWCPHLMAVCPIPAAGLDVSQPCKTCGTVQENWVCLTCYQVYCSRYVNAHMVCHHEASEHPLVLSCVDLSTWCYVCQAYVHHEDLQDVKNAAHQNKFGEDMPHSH

[2] = tested on: Mus musculus; test: Antitumor immunity against mouse SM1 cells implanted in flank of immunocompetent C57BL/6 mouse assessed as increase in ratio of M1/M2 macrophages at 25 mg/kg, ip administered 1 week post-implantation by flow cytometry; type: functional, organism-based
[3] = target: Histone deacetylase (Mus musculus) (UniProt Q8VH37+Q9Z2V6+Q9Z2V5+O09106+Q8C2B3+P70288+O88895+Q91WA3+Q99N13+Q6NZM9+Q6P3E7); test: Inhibition of HDAC in mouse SM1 cells at 0.1 to 25 uM measured after 1 hr by HDAC-Glo 1/2 luminescent assay; type: cell-based
Procedure, shortened: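 Cells plated at 10,000 per well overnight, then after 24 h treated with compound for 1 h at 37 °C, 5% CO2. HDAC-Glo I/II developer mixed with substrate and added to wells; luminescence read every 2 min for 1 h 15 min.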

[4] = tested on: PC-3; test: Induction of cell death in human PC3 cells at 0.1 to 25 uM; type: cell-based; settings: pc-3, 25 µM
[5] = Half life in mouse hepatocytes; type: ADME, cell-based, Hepatocyte
Procedure, shortened: (§1)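 Half-life in minutes measured in mouse and human hepatocytes.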

[6] = Induction of cell death in mouse SM1 cells at 0.1 to 25 uM; type: cell-based
[7] = Mutagenicity in Salmonella typhimurium TA98 assessed as induction of >= 2 fold increase in revertant colonies at 1.5 to 1000 ug/well in presence of S9 fraction by Ames test; type: toxicity, subcellular; settings: salmonella enterica subsp. enterica serovar typhimurium
Procedure, shortened: (§2)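 Ames test with S. typhimurium TA98 and TA1537, with and without S9 mix. A positive call required a ≥ 2-fold (TA98) or ≥ 3-fold (TA1537) rise in mean revertant colonies over the concurrent negative/solvent control.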

[8] = target: T1, Protein deacetylase HDAC6 (Mus musculus); test: Inhibition of HDAC6 in mouse SM1 cells assessed as reduction in IL-6 stimulated STAT3 phosphorylation at Y705 residue at 5 uM pretreated for 1 hr followed by IL-6 stimulation for overnight by western blot analysis; type: cell-based
Procedure, shortened: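 SM1 cells pretreated with 5 µM compound, then IL-6 overnight. Lysed in RIPA buffer with protease and phosphatase inhibitors, sonicated, protein quantified by BCA. Immunoblot for PD-L1 and STAT3 Y705 phosphorylation.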

[9] = tested on: Mus musculus; test: Antitumor immunity against mouse SM1 cells implanted in flank of immunocompetent C57BL/6 mouse assessed as increase in infiltration of NKT cells at 25 mg/kg, ip administered 1 week post-implantation by flow cytometry; type: functional, organism-based
[10] = Induction of apoptosis in mouse SM1 cells at 0.1 to 25 uM by caspase3/7 reagent based luminescence assay; type: cell-based
Procedure, shortened: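 SM1 cells treated with HDAC inhibitors, with pan-HDACi and assay controls on every plate. ApoTox-Glo triplex readout: viability fluorescence 400Ex/505Em, cytotoxicity fluorescence 485Ex/520Em, then caspase 3/7 reagent read by luminescence for apoptosis.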

[11] = target: T1, Protein deacetylase HDAC6 (Mus musculus); test: Inhibition of HDAC6 in mouse SM1 cells assessed as reduction in IL-6 stimulated CD274 gene expression at 5 uM pretreated for 1 hr followed by IL-6 stimulation for overnight by qRT-PCR analysis; type: cell-based
Procedure, shortened: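 SM1 cells serum-starved overnight, pretreated 1 h with 5 µM compound, then given recombinant murine IL-6 at 30 ng/mL overnight. Total RNA extracted with Trizol; PD-L1 mRNA measured by qRT-PCR, normalized to GAPDH by the Pfaffl method, in arbitrary units.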

[12] = target: Voltage-gated inwardly rectifying potassium channel KCNH2 (Homo sapiens, UniProt Q12809); test: Inhibition of human ERG expressed in HEK293 cells by manual-patch clamp assay; type: cell-based
Sequence of Voltage-gated inwardly rectifying potassium channel KCNH2 (Q12809 whole entry): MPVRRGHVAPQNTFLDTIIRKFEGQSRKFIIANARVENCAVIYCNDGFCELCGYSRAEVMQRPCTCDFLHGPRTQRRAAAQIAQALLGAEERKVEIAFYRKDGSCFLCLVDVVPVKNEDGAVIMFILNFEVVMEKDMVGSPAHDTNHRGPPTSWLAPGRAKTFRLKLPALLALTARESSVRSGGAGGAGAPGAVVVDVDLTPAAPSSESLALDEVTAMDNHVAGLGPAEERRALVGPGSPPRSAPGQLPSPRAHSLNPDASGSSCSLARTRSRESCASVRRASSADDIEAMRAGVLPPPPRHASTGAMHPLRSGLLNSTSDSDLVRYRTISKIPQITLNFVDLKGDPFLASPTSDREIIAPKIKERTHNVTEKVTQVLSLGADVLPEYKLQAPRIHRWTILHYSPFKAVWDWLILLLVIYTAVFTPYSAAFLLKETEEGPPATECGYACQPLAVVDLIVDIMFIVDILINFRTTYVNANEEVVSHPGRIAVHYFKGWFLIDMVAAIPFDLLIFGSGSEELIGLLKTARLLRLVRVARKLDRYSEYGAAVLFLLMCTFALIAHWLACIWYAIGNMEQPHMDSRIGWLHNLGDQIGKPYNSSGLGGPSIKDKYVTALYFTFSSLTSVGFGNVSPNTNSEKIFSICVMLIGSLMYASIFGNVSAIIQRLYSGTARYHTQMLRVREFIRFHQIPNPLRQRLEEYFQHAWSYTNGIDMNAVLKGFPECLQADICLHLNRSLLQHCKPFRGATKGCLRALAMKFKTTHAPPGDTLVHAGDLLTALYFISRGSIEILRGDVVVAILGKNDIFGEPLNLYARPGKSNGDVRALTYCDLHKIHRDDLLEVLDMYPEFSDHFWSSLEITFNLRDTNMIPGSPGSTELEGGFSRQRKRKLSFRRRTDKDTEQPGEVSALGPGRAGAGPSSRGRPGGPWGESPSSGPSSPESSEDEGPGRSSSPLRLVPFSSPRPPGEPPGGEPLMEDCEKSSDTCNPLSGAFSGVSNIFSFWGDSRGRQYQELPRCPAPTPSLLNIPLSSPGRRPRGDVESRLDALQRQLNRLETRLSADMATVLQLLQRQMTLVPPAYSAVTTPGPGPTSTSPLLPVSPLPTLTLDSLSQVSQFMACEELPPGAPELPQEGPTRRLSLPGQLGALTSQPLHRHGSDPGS

[13] = Half life in human liver microsomes in presence of NADPH; type: ADME, Microsome
Procedure, shortened: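 Liver microsomal stability in mouse and human microsomes with NADPH; half-life in minutes.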

[14] = tested on: Mus musculus; test: Antitumor immunity against mouse SM1 cells implanted in flank of immunocompetent C57BL/6 mouse assessed as infiltration of intratumoral CD4+ cells at 25 mg/kg, ip administered 1 week post-implantation by flow cytometry; type: functional, organism-based
[15] = Mutagenicity in Salmonella typhimurium TA98 assessed as induction of >= 2 fold increase in revertant colonies at 1.5 to 1000 ug/well in absence of S9 fraction by Ames test; type: toxicity; settings: salmonella enterica subsp. enterica serovar typhimurium; procedure, shortened: as §2
[16] = Mutagenicity in Salmonella typhimurium TA1537 assessed as induction of >= 3 fold increase in revertant colonies at 1.5 to 1000 ug/well in absence of S9 fraction by Ames test; type: toxicity; settings: salmonella enterica subsp. enterica serovar typhimurium; procedure, shortened: as §2
[17] = Half life in human hepatocytes; type: ADME, cell-based, Hepatocyte; procedure, shortened: as §1

- inhibition [1]: Active
- inhibition [3]: Active
- half-life [5]: 0.367 h
- inhibition [8]: Active
- inhibition [11]: Active
- half-life [13]: 2.25 h
- half-life [17]: 1.8 h
SMILES: O=C(NCCc1cc(C(=O)NO)no1)c1ccc(Cl)c(Cl)c1
- Activity [2]: Active
- Activity [4]: Non-Toxic
- Activity [6]: Non-Toxic
- Activity [7]: Non-Toxic
- Activity [9]: Active
- Activity [10]: Non-Toxic
- IC50 [12]: > 30 µM
- Activity [14]: inactive
- Activity [15]: Non-Toxic
- Activity [16]: Non-Toxic
